In the M2OR odorant receptor database:

Biological target: T1, OR10H4 (Homo sapiens) (UniProt Q8NGA5)
T1 sequence (whole entry): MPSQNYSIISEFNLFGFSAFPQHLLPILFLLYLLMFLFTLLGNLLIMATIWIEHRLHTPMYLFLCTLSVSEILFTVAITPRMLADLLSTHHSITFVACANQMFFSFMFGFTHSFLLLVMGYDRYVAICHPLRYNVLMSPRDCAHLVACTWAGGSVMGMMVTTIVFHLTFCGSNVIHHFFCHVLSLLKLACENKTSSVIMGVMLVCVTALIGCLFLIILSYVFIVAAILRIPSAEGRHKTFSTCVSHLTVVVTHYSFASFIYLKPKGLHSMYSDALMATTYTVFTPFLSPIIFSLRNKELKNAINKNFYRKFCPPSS
Conditions: stereoisomer not certain
How it was run: (§1)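 Values were gathered from published papers (main text and supplementary material), with extra details requested from the original authors when needed, and checked for typos and inconsistencies. Each receptor–molecule pair is called responsive (active) if the original authors judged the measured signal statistically different from baseline, and non-responsive (inactive) otherwise. Assay methods varied by source, often transient mammalian cell-line luciferase assays. Recorded details include cell line, G-protein, co-transfected protein and tags.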

Odorant receptor agonist call, inactive:
CCCCCCC=CCCC=O, CC1CCCCCCCCCCCCC(=O)C1 (stereo not drawn), CCC1OC(=O)C(O)=C1C (stereo not drawn), CCCCCC(=O)C(C)C(C)=O (stereo not drawn), CC1=C(O)C(=O)C(C)O1 (stereo not drawn), CC1=NC(C)C(C)S1 (stereo not drawn), CCC1OC(C)=C(O)C1=O (stereo not drawn), CCCC(S)CCOC(C)=O (stereo not drawn), CCCCCC(S)C(C)CO (stereo not drawn), CCCCC(S)C(C)CO (stereo not drawn), CC(CO)CS (stereo not drawn), CC(=O)c1c(C)c([N+](=O)[O-])c(C(C)(C)C)c([N+](=O)[O-])c1C, Cc1cnc(C)c(C)n1, CCC(S)C(C)CO (stereo not drawn), CC1=C(O)C(=O)OC1C (stereo not drawn)

Biological target: T2, OR10H5 (Homo sapiens) (UniProt Q8NGA6)
T2 sequence (whole entry): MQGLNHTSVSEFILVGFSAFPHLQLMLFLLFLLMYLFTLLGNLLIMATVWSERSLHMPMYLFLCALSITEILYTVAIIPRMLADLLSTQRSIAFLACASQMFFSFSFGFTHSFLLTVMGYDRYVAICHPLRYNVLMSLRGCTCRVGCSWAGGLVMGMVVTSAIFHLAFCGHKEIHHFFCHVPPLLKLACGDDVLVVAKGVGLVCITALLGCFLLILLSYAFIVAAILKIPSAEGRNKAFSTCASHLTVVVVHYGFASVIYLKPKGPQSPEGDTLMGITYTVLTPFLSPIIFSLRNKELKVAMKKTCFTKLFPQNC
Conditions: stereoisomer not certain
How it was run: as §1

Odorant receptor agonist call, inactive:
CCCCCCC=CCCC=O, CC1CCCCCCCCCCCCC(=O)C1 (stereo not drawn), CCC1OC(=O)C(O)=C1C (stereo not drawn), CCCCCC(=O)C(C)C(C)=O (stereo not drawn), CC1=C(O)C(=O)C(C)O1 (stereo not drawn), CC1=NC(C)C(C)S1 (stereo not drawn), CCC1OC(C)=C(O)C1=O (stereo not drawn), CCCC(S)CCOC(C)=O (stereo not drawn), CCCCCC(S)C(C)CO (stereo not drawn), CCCCC(S)C(C)CO (stereo not drawn), CC(CO)CS (stereo not drawn), CC(=O)c1c(C)c([N+](=O)[O-])c(C(C)(C)C)c([N+](=O)[O-])c1C, Cc1cnc(C)c(C)n1, CCC(S)C(C)CO (stereo not drawn), CC1=C(O)C(=O)OC1C (stereo not drawn)

Biological target: T3, OR10J1 (Homo sapiens) (UniProt P30954)
T3 sequence (whole entry): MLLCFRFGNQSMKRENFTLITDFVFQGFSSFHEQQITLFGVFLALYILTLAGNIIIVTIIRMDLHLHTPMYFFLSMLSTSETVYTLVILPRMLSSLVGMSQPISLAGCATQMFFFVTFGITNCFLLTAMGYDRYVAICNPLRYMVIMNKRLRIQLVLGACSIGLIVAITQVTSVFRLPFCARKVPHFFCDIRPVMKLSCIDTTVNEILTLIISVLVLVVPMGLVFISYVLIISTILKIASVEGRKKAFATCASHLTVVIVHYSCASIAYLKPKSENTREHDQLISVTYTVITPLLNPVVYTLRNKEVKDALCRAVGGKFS
Conditions: stereoisomer not certain
How it was run: as §1

Odorant receptor agonist call, inactive:
CCCCCCC=CCCC=O, CCC1OC(=O)C(O)=C1C (stereo not drawn), CCCCCC(=O)C(C)C(C)=O (stereo not drawn), CC1=C(O)C(=O)C(C)O1 (stereo not drawn), CC1=NC(C)C(C)S1 (stereo not drawn), CCC1OC(C)=C(O)C1=O (stereo not drawn), CCCC(S)CCOC(C)=O (stereo not drawn), CCCCCC(S)C(C)CO (stereo not drawn), CCCCC(S)C(C)CO (stereo not drawn), CC(CO)CS (stereo not drawn), Cc1cnc(C)c(C)n1, CCC(S)C(C)CO (stereo not drawn), CC1=C(O)C(=O)OC1C (stereo not drawn)

Biological target: T4, OR10J3 (Homo sapiens) (UniProt Q5JRS4)
T4 sequence (whole entry): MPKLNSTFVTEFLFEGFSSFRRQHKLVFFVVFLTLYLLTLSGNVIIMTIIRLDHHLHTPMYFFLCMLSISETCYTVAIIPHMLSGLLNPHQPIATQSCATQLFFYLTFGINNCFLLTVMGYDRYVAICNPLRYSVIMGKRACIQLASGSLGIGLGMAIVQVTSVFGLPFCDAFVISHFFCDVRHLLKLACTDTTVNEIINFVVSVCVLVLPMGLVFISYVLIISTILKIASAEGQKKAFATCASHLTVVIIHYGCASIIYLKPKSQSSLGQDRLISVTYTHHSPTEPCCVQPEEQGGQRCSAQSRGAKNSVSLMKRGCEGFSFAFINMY
Conditions: stereoisomer not certain
How it was run: as §1

Odorant receptor agonist call, inactive:
CCCCCCC=CCCC=O, CC1CCCCCCCCCCCCC(=O)C1 (stereo not drawn), CCC1OC(=O)C(O)=C1C (stereo not drawn), CCCCCC(=O)C(C)C(C)=O (stereo not drawn), CC1=C(O)C(=O)C(C)O1 (stereo not drawn), CC1=NC(C)C(C)S1 (stereo not drawn), CCC1OC(C)=C(O)C1=O (stereo not drawn), CCCC(S)CCOC(C)=O (stereo not drawn), CCCCCC(S)C(C)CO (stereo not drawn), CCCCC(S)C(C)CO (stereo not drawn), CC(CO)CS (stereo not drawn), CC(=O)c1c(C)c([N+](=O)[O-])c(C(C)(C)C)c([N+](=O)[O-])c1C, Cc1cnc(C)c(C)n1, CCC(S)C(C)CO (stereo not drawn), CC1=C(O)C(=O)OC1C (stereo not drawn)
